# The list is not random: actives were taken first. Their share in the collection is about 0.74%.
# Diaphorase act: diaphorase activation or chemical reduction counter-screen. hit rate 0.005% among 190,000. AID 1229. Diaphorase/resazurin coupled assay, resorufin fluorescence, 16 min; hits give high values; 1 = vehicle wells, 0 = NADH-free wells. activation factor at 20 µM;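 active = diaphorase activity raised at least twofold by the compound at 20 µM; inactive = activation factor below 2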
#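 Material: purified diaphorase enzyme from Clostridium kluyveri / Medium: HEPES pH 7.4 buffer with MgCl2 and Tween 20 / Schedule: enzyme reaction of 16 min at room temperature / Measured by: resorufin fluorescence, excitation 544 nm, emission 590 nm / Evaluation: rise in resorufin formation, marking diaphorase activation or chemical reduction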
# G6PDH CS: counter-screen for G6PDH assay hits: L. mesenteroides G6PDH inhibition; inhibition, % at 5 µM; hit rate 0.12% among 200,000; Purified L. mesenteroides G6PDH, diaphorase/resazurin coupled fluorescence, 45 min; in the data active = inhibition above about 50%
# Diaph inh CS: counter-screen for diaphorase-based assays: diaphorase inhibitors and chemical oxidizers | diaphorase resazurin-to-resorufin fluorescence, NADH, 16 min; bacterial (C. kluyveri) enzyme, not human | inhibition, % at 20 µM | hit rate 0.69% among 190,000 | AID 1217;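 active = primary screen inhibition at 20 µM above a set limit, cut at about 50% in these data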;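 also: plate controls were DMSO with full reaction for no effect and wells lacking NADH for full effect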
#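 Assay system: diaphorase enzyme from Clostridium kluyveri; Input: enzyme working solution with 0.14 U/mL diaphorase; Timing: 16 min at room temperature; Technique: resorufin fluorescence, excitation 544 nm, emission 590 nm; Benchmarks: positive control minus NADH, DMSO neutral control.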
# HKDC1 inh: HKDC1 (human) hexokinase inhibition | Q2TB90 | recombinant HKDC1, G6PDH/diaphorase resazurin coupled fluorescence | inhibition, % at 20 µM | hit rate 0.16% among 340,000 | AID 493160;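 active = inhibition above about 35% when tested at 20 µM, limit read from the data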;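 also: plate controls were DMSO wells with enzyme for no effect and DMSO wells lacking enzyme for full effect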
#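 test system = in-house recombinant HK5 (HKDC1) enzyme | amount = HKDC1 at 5 µg/mL | control set = DMSO-enzyme wells negative, buffer-substituted wells positive | compound = one dose of 20 µM, 1% DMSO | schedule = reaction time 90 min, room temperature, protected from light | technique = resorufin fluorescence at 613 nm | reagent = glucose with 1 mM ATP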
# Arbovirus inh: blocks arbovirus infection; inhibition, % at 10 µM; hit rate 0.37% among 200,000; arbovirus infection cell-based antiviral screen; in the data active = inhibition above about 30%
# HKDC1 act conf2: confirmation of human HKDC1 activators. shares compounds with HKDC1 inh. recombinant HKDC1, G6PDH/diaphorase resazurin fluorescence; hits give low values. inhibition, % at 20 µM. hit rate 14% among 740;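 active = inhibition at or below a set negative limit, negative inhibition meaning the enzyme was activated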
# Numbers without * were called inactive; . = no result shown.
SMILES,Diaphorase act,G6PDH CS,Diaph inh CS,HKDC1 inh,Arbovirus inh,HKDC1 act conf2
O=S(=O)(NC1c2cccc3cccc(c23)C1N1CCN(CCO)CC1)c1ccccc1 (stereo not drawn),0.8,0,24,-66,-27,-118*
CCOC(=O)c1ccc(CC(=O)c2ccc(O)c(O)c2O)o1,0.2,42,76*,-12,-3,.
CCc1ccc(S(=O)(=O)/N=C2\C=CC(=O)c3ccccc32)cc1,0.7,44,28,.,-33,.
Cc1cc(C)n(CCC(=O)N/N=C/c2ccc(O)cc2O)n1,0.9,-9,15,-42,-13,-36
N=c1c(C(=O)NCc2ccco2)cc2c(=O)n3ccccc3nc2n1Cc1ccc(Cl)cc1,0.9,-3,11,6,-1,.
CN(C)c1ncc(C2=C(Cl)C(=O)C(N3CCCC3)=C(Cl)C2=O)s1,.,.,.,35*,-4,20
CCOC(=O)NC(=O)/C(C#N)=N\Nc1cccc(Cl)c1,.,.,.,-6,.,.
CCCCNC(=O)c1sc(=S)n2c1[nH]c(=O)c1ccc(C(=O)NCCc3ccc(OC)c(OC)c3)cc12,.,.,.,48*,.,50
CC1CC(NC(=O)N(C)C)N(C)C(=O)N1 (stereo not drawn),0.9,-2,8,-6,-3,.
COc1ccc(C(=O)NCCNC(=O)c2ccc(OC)cc2)cc1,.,.,.,-6,.,.
O=C(N/N=C1/C(=O)c2cccc3cccc1c23)c1ccc(Cl)cc1,0.3,4,68*,43*,-25,-2
CS(=O)(=O)N1CCN(c2ccccc2NC(=O)Nc2cccc(Cl)c2)CC1,.,.,.,-4,.,.
CC(C)OCCCNC(=S)Nc1ccc(S(N)(=O)=O)cc1,0.9,6,11,-2,8,.
O=C1C=CC(=O)c2c(O)c(CO)c(CO)c(O)c21,.,.,.,49*,.,39
COc1ccc2cc(/C=N/NC(=O)c3ccc(CN(c4ccc(C)c(C)c4)S(C)(=O)=O)cc3)c(Cl)nc2c1,0.9,-34,7,-6,-28,.
Fc1ccc(NC(=S)Nc2cccc3ccccc23)cc1,.,.,.,3,.,.
Cc1ccc(C(=O)ONc2ccc(N=NC(=O)c3ccccc3O)cc2)cc1,0.5,4,54*,65*,-44,-2
COc1cccc(CC(Cc2nc3ccccc3[nH]2)c2nc3ccccc3[nH]2)c1 (stereo not drawn),0.9,12,11,50*,23,-28
COC(=O)C1=CC(C(=O)c2cccs2)=NN(c2ccc(OC)cc2)C1C(=O)OC (stereo not drawn),0.8,-4,25,1,-18,.
CS(=O)(=O)N1CCc2cc(C(=O)Nc3ccc(Cl)cc3)ccc21,.,.,.,-2,.,.
Cc1cc(C2=NNC(=Nc3ccc(S(=O)(=O)N4CCOCC4)cc3)SC2)c(C)n1C,.,.,.,-73,.,-47*
COc1ccc(S(=O)(=O)Nc2cc(SCC(=O)O)c(O)c3ccccc23)cc1,.,.,.,57*,.,47
COc1cc(C(=O)NC(=S)Nc2cccc(-c3cc4ccccc4oc3=O)c2)cc(OC)c1OC,0.8,0,15,-3,-5,.
O=S(=O)(O)c1cc(O)c2ccc(Nc3ccccc3)cc2c1,.,.,.,50*,.,16
CC(C)CC(C(=O)Nc1cccc(O)c1)N1C(=O)c2ccccc2C1=O (stereo not drawn),.,.,.,1,.,.
SMILES,Diaphorase act,G6PDH CS,Diaph inh CS,HKDC1 inh,Arbovirus inh,HKDC1 act conf2
COc1cc(/C=C(\C#N)c2nc3ccc(C)cc3[nH]2)c([N+](=O)[O-])cc1OC,0.7,0,29,5,-3,.
COc1ccc2c(c1)OCC(O)(c1ccccc1)C2=O (stereo not drawn),.,.,.,-5,.,.
C=CCn1nc([N+](=O)[O-])nc1Sc1cccc2cccnc12,0.9,6,14,-47,-31,-52*
O=c1nccc(Nc2ccccc2)[nH]1,.,.,.,-4,.,.
CCc1ccc(S(=O)(=O)/N=C2\C=C(Nc3cccc(C(=O)O)c3)C(=O)c3ccccc32)cc1,.,.,.,53*,.,65
CCOc1ccc(C(=O)N/N=C/c2ccc(-c3ccc(S(=O)(=O)Nc4ncccn4)cc3)o2)cc1,1,5,0,-4,1,.
COc1ccc2cc(N3CCCC3=O)ccc2c1,.,.,.,-4,.,.
C/C(=N\NC(=O)c1cc(-c2cccnc2)nc2ccccc12)c1ccc(O)cc1O,0.8,-8,20,-40,-34,-3
Cc1cccc(NS(=O)(=O)c2ccc(C)c(C(=O)NCCCN3CCOCC3)c2)c1,.,.,.,-2,.,.
CCn1c(CNC(=O)c2cccs2)nnc1SCC(=O)Nc1cc(Cl)ccc1C,1,0,1,-9,3,.
O=C(NC1CCN(C(=O)c2cccc([N+](=O)[O-])c2)CC1)c1ccccc1,.,.,.,-6,.,.
Cc1cccc(N=C2NN=C(c3ccc4c(c3)OCCO4)CS2)c1,0.9,4,12,-62,-14,-19
N#CC(C#N)=C1SC(=Nc2ccccc2)C(=Nc2ccccc2)N1c1ccccc1,.,.,.,-86,.,-32
CCOc1ccc2nc3cc(NCc4ccc(OC)cc4)ccc3c(N)c2c1,.,.,.,36*,.,-4
O=C(CCl)N1c2ccccc2Sc2c1ccc1ccccc21,.,.,.,44*,.,5
C=CCNC(=O)CSc1nnc(-c2ccc(S(=O)(=O)N3CCCC3)cc2)n1C,.,.,.,-7,.,.
Cc1ccc(NC2CCCCC2NS(=O)(=O)c2ccccc2)c(C)c1 (stereo not drawn),.,.,.,2,.,.
O=C1NN(c2ccc(F)c(Cl)c2)C(=O)/C1=C\c1cccc(OC(=O)c2cccs2)c1,0.8,0,16,44*,-24,27
Cc1cc(O)c(-c2cc(O)c(C)cc2O)cc1O,.,.,.,45*,.,24
O=C(CNc1ccc(Cl)c(C(F)(F)F)c1)N1CCN(S(=O)(=O)c2ccccc2)CC1,.,.,.,-1,.,.
O=C(Nc1ccccc1N1CCCC1)c1cccc(-c2cc3ccccc3oc2=O)c1,0.8,10,17,0,1,.
